Test results from ChEMBL document CHEMBL4138245, “Design and synthesis of novel quinacrine-[1,3]-thiazinan-4-one hybrids for their anti-breast cancer activity” (Eur J Med Chem, 2018).
Active and inactive are the calls of the source. No cut-off for these calls is given here.

What was measured:
[1] = test system: MDA-MB-231; experiment: Potency index, ratio of cisplatin IC50 to compound IC50 for antiproliferative activity against human MDA-MB-231 cells; assay type: functional
[2] = test system: MCF7; experiment: Antiproliferative activity against human MCF7 cells assessed as compound concentration required to show complete inhibition of cell viability up to 96 hrs by SRB assay; assay type: functional
[3] = test system: SK-BR-3; experiment: Antiproliferative activity against human SK-BR-3 cells assessed as compound concentration required to show complete inhibition of cell viability up to 96 hrs by SRB assay; assay type: functional
[4] = test system: MDA-MB-453; experiment: Antiproliferative activity against human MDA-MB-453 cells assessed as compound concentration required to show complete inhibition of cell viability up to 96 hrs by SRB assay; assay type: functional
[5] = test system: A549; experiment: Antiproliferative activity against human A549 cells assessed as compound concentration required to show complete inhibition of cell viability up to 96 hrs by SRB assay; assay type: functional
[6] = test system: NCI-H1975; experiment: Antiproliferative activity against human NCI-H1975 cells assessed as compound concentration required to show complete inhibition of cell viability up to 96 hrs by SRB assay; assay type: functional
[7] = test system: MCF-10A; experiment: Antiproliferative activity against human MCF10A cells at 1 to 2 uM up to 96 hrs by SRB assay; assay type: cell-based
[8] = test system: 184B5; experiment: Antiproliferative activity against human 184B5 cells at 1 to 2 uM up to 96 hrs by SRB assay; assay type: cell-based; conditions: 184b5, 96 h
[9] = test system: MDA-MB-231; experiment: Cell cycle arrest in human MDA-MB-231 cells assessed as accumulation at S phase at 2 uM after 48 hrs by propidium iodide staining based flow cytometry; assay type: functional
How it was run: (§1)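 MCF7, MDA-MB231 and non-cancer 184B5 breast cells exposed to 2 μM for 48 h, then cell-cycle analysis by flow cytometry; duplicates, repeated three times.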

[10] = test system: 184B5; experiment: Cell cycle arrest in human 184B5 cells at 2 uM after 48 hrs by propidium iodide staining based flow cytometry; conditions: 184b5, 48 h; how it was run: as §1
[11] = test system: MCF7; experiment: Cell cycle arrest in human MCF7 cells assessed as DNA content at 2 uM after 48 hrs by BrdU incorporation assay (reference value: 29.4%); assay type: functional
[12] = test system: 184B5; experiment: Inhibition of DNA replication in human 184B5 cells assessed as EdU incorporation at 2 uM pretreated for 48 hrs followed by EdU addition at final 45 mins of 48 hrs incubation time (reference value: 55%); assay type: cell-based; design: scale not given: the % may be the effect or the level left; conditions: 184b5, 48 h
[13] = test system: MCF7; experiment: Upregulation of Cyclin-E protein expression in human MCF7 cells at 2 uM after 12 to 24 hrs by Western blot method; assay type: functional, cell-based
[14] = test system: MCF7; experiment: Downregulation of Cyclin-B protein expression in human MCF7 cells at 2 uM after 24 to 72 hrs by Western blot method; assay type: functional, cell-based
[15] = test system: MCF7; experiment: Downregulation of Cyclin-A protein expression in human MCF7 cells at 2 uM after 24 to 72 hrs by Western blot method; assay type: functional, cell-based
[16] = test system: MCF7; experiment: Effect on Cyclin-D protein expression in human MCF7 cells at 2 uM after 24 to 72 hrs by Western blot method; assay type: functional, cell-based
[17] = test system: MCF7; experiment: Induction of DNA damage in human MCF7 cells assessed as increase in gammaH2Ax level at 2 uM after 24 to 48 hrs by Western blot method; assay type: functional, cell-based
[18] = molecular target: Serine/threonine-protein kinase mTOR (Homo sapiens) (UniProt P42345); experiment: Inhibition of mTOR phosphorylation at S2448 residue in human MCF7 cells at 2 uM after 6 hrs by Western blot method; assay type: cell-based
[19] = molecular target: Serine/threonine-protein kinase mTOR (Homo sapiens) (UniProt P42345); experiment: Inhibition of mTOR pathway in human MCF7 cells assessed as reduction in 4EBP1 phosphorylation at Thr37/Thr46 residues at 2 uM after 6 hrs by Western blot method; assay type: cell-based
[20] = molecular target: RAC-alpha serine/threonine-protein kinase (Homo sapiens) (UniProt P31749); experiment: Upregulation of AKT phosphorylation at Thr308 residue in human MCF7 cells at 2 uM after 24 to 48 hrs by Western blot method; assay type: cell-based
How it was run: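 MCF7 cells were treated with the compound, collected and PBS-washed, then lysed on ice (Triton X-100/Tris pH 7.4 buffer with PMSF and protease inhibitors). Lysates were BCA-quantified, and 30–40 µg protein was resolved on 8% or 10% SDS-PAGE. Proteins were semi-dry transferred to PVDF, milk-blocked and probed with primary antibody overnight at 4 °C, then detected by ECL. Blots are representative of three independent experiments.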

[21] = Selectivity index, ratio of compound concentration for cell killing activity in human MCF10A cells to compound concentration for cell killing activity in human SK-BR-3 cells; assay type: toxicity, cell-based; conditions: MCF10A cells versus SK-BR-3 cells, read-out: Selectivity Index
[22] = Selectivity index, ratio of compound concentration for cell killing activity in human MCF10A cells to compound concentration for cell killing activity in human CAMA1 cells; assay type: toxicity, cell-based; conditions: MCF10A cells versus CAMA1 cells, read-out: Selectivity Index
[23] = Selectivity index, ratio of compound concentration for cell killing activity in human 184B5 cells to compound concentration for cell killing activity in human MCF7 cells; assay type: toxicity, cell-based; conditions: 184B5 cells versus MCF7 cells, read-out: Selectivity Index
[24] = Selectivity index, ratio of compound concentration for cell killing activity in human 184B5 cells to compound concentration for cell killing activity in human BT20 cells; assay type: toxicity, cell-based; conditions: 184B5 cells versus BT20 cells, read-out: Selectivity Index
[25] = Selectivity index, ratio of compound concentration for cell killing activity in human 184B5 cells to compound concentration for cell killing activity in human BT474 cells; assay type: toxicity, cell-based; conditions: 184B5 cells versus BT474 cells, read-out: Selectivity Index
[26] = Selectivity index, ratio of compound concentration for cell killing activity in human 184B5 cells to compound concentration for cell killing activity in human SK-BR-3 cells; assay type: toxicity, cell-based; conditions: 184B5 cells versus SK-BR-3 cells, read-out: Selectivity Index
[27] = Selectivity index, ratio of compound concentration for cell killing activity in human 184B5 cells to compound concentration for cell killing activity in human CAMA1 cells; assay type: toxicity, cell-based; conditions: 184B5 cells versus CAMA1 cells, read-out: Selectivity Index
[28] = Selectivity index, ratio of compound concentration for cell killing activity in human 184B5 cells to compound concentration for cell killing activity in human MDA-MB-231 cells; assay type: toxicity, cell-based; conditions: 184B5 cells versus MDA-MB-231 cells, read-out: Selectivity Index
[29] = Selectivity index, ratio of compound concentration for cell killing activity in human 184B5 cells to compound concentration for cell killing activity in human MDA-MB-468 cells; assay type: toxicity, cell-based; conditions: 184B5 cells versus MDA-MB-468 cells, read-out: Selectivity Index
[30] = Selectivity index, ratio of compound concentration for cell killing activity in human 184B5 cells to compound concentration for cell killing activity in human LNCAP cells; assay type: toxicity, cell-based; conditions: 184B5 cells versus LNCAP cells, read-out: Selectivity Index
[31] = Selectivity index, ratio of compound concentration for cell killing activity in human 184B5 cells to compound concentration for cell killing activity in human PC3 cells; assay type: toxicity, cell-based; conditions: 184B5 cells versus PC3 cells, read-out: Selectivity Index
[32] = Selectivity index, ratio of compound concentration for cell killing activity in human 184B5 cells to compound concentration for cell killing activity in human A549 cells; assay type: toxicity, cell-based; conditions: 184B5 cells versus A549 cells, read-out: Selectivity Index

Chain of RAC-alpha serine/threonine-protein kinase (Homo sapiens) (P31749 whole entry): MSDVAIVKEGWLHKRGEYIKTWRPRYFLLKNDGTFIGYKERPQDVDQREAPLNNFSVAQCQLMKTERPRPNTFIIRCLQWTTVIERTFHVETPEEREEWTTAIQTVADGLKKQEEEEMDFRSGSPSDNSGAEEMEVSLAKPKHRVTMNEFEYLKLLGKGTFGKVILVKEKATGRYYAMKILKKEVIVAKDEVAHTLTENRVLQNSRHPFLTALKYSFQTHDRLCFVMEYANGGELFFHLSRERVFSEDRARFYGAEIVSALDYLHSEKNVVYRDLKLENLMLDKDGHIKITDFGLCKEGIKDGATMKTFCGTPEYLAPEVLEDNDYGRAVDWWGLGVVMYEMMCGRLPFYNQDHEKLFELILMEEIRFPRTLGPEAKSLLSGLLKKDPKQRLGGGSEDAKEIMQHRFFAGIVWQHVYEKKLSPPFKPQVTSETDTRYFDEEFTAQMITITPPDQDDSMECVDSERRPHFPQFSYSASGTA

COc1ccc2nc3cc(Cl)ccc3c(NCCCN3C(=O)CCSC3c3cccs3)c2c1 (configuration not stated)
Ratio IC50 [1]: 8.4 | Activity [2]: 1 µM | Activity [3]: 2 µM | Activity [4]: 2 µM | Activity [5]: 2 µM | Activity [6]: 2 µM | Activity [7]: Non-Toxic | Activity [8]: Non-Toxic | Activity [9]: Active | Activity [10]: Non-Toxic | Activity [11]: 0.9% | Activity [12]: 52% | Activity [13]: Active | Activity [14]: Active | Activity [15]: Active | Activity [16]: inactive | Activity [17]: inactive | inhibition [18]: Active | inhibition [19]: Active | Activity [20]: Active | selectivity ratio [21]: 3 to 6 | selectivity ratio [22]: 3 to 6 | selectivity ratio [23]: 3 to 6 | selectivity ratio [24]: 3 to 6 | selectivity ratio [25]: 3 to 6 | selectivity ratio [26]: 3 to 6 | selectivity ratio [27]: 3 to 6 | selectivity ratio [28]: 3 to 6 | selectivity ratio [29]: 3 to 6 | selectivity ratio [30]: 3 to 6 | selectivity ratio [31]: 3 to 6 | selectivity ratio [32]: 3 to 6
